# Measured values as given in PubChem BioAssay AID488910 (Broad Institute, 2010).
# Among all 20,000 compounds or so, about 25 (0.1%) were called active. Shown is part of a subset that was picked to be rich in actives. A number with no mark means an inactive call.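 Rule for the calls: active = mean replicate protection from cytokine-induced ATP loss at least 50% and at least 75% of replicates each reaching 50%; inconclusive = meets only one of the two criteria, mean or replicate share; inactive = fails both the mean and replicate share criteria.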
# Assay: preservation of ATP in cytokine-treated beta cells – cell-based, ATP luminescence, single point, primary screen (AID 488910)
# Conditions: INS-1E cytokine-induced death, 48 h, at 10 µM, active compounds read high, normalised: neutral wells 0, positive control 100
# In short: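 Test system: INS-1E rat cells | Quantity: 8000 cells per well | Medium: Phenol-red-free RPMI with 5% fetal bovine serum | Reagent: Cytokine cocktail of IFN-γ, TNF-α and IL-1β | Doses: One compound concentration, pin transfer | Timing: 48 h co-treatment, 10 min post-lysis read | Technique: Luminescent ATP assay (CellTiter-Glo)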
row,SMILES,protection from cytokine-induced ATP loss
1,Cc1cccc(CN(C)C[C@H]2OCc3cn(nn3)CCCC(=O)N([C@@H](C)CO)C[C@H]2C)c1,-2.7%
2,CC(C)NC(=O)N(C)C[C@H]1Oc2c(NS(C)(=O)=O)cccc2C(=O)N([C@@H](C)CO)C[C@H]1C,12.8%
3,O=C(NO)c1cccc(C(=O)N/N=C/c2c(F)c(F)c(F)c(F)c2F)c1,-2.52%
4,C[C@H]1CN([C@@H](C)CO)C(=O)c2cccc(NC(=O)c3ccncc3)c2O[C@@H]1CN(C)C,7.37%
5,Cc1noc(C)c1NC(=O)Nc1cccc2c1O[C@@H](CN(C)CC1CCCCC1)[C@H](C)CN([C@@H](C)CO)C2=O,-7.27%
6,Cc1ccc(S(=O)(=O)Nc2ccc3c(c2)C(=O)N([C@H](C)CO)C[C@H](C)[C@H](CN(C)Cc2ccccc2)OCCCC[C@@H](C)O3)cc1,-2.3%
7,Cc1ccc(S(=O)(=O)N(C)C[C@H]2Oc3c(NS(=O)(=O)c4cccs4)cccc3C(=O)N([C@@H](C)CO)C[C@@H]2C)cc1,-3.52%
8,C[C@@H]1CN([C@H](C)CO)C(=O)c2cc(NC(=O)CCCCCC(=O)Nc3ccccc3N)ccc2O[C@@H]1CN(C)Cc1ccncc1,6.45%
9,C[C@@H]1CN([C@H](C)CO)C(=O)c2cccc(NS(=O)(=O)c3ccc(F)cc3)c2O[C@@H]1CN(C)S(=O)(=O)c1ccc(Cl)cc1,0.697%
10,C[C@H]1CN([C@@H](C)CO)C(=O)Cc2cc(NC(=O)Nc3ccc(F)cc3)ccc2O[C@H]1CN(C)S(=O)(=O)c1ccc(F)cc1,-1.52%
11,Cc1ccc(S(=O)(=O)N(C)C[C@H]2Oc3ccc(NS(=O)(=O)c4ccccc4)cc3CC(=O)N([C@@H](C)CO)C[C@H]2C)cc1,-6.07%
12,COc1cc(/C=N\NC(=O)CCCCCCC(=O)NO)c(Br)cc1O,77.6% (active)
13,C[C@@H]1CCCCO[C@H](CN(C)S(=O)(=O)c2ccccc2)[C@@H](C)CN([C@H](C)CO)C(=O)c2cc(NC(=O)Nc3ccc(F)cc3)ccc2O1,-6.46%
14,COc1ccc(NC(=O)N(C)C[C@@H]2Oc3ccc(NC(=O)Nc4ccccc4)cc3CC(=O)N([C@H](C)CO)C[C@@H]2C)cc1,9.6%
15,C[C@@H]1CN([C@@H](C)CO)C(=O)c2cccc(NS(=O)(=O)c3cccs3)c2O[C@@H]1CN(C)CC1CC1,-3.04%
16,C[C@H]1CN([C@@H](C)CO)C(=O)Cc2cc(NC(=O)Nc3cccc4ccccc34)ccc2O[C@@H]1CN(C)S(=O)(=O)c1cn(C)cn1,4.42%
17,COc1ccc(NC(=O)N(C)C[C@H]2Oc3ccc(NC(=O)Cc4cn(C)c5ccccc45)cc3CC(=O)N([C@@H](C)CO)C[C@H]2C)cc1,13.3%
18,Cc1ccc(S(=O)(=O)N(C)C[C@H]2Oc3ccc(NC(=O)CCCCCC(=O)Nc4ccccc4N)cc3C(=O)N([C@H](C)CO)C[C@H]2C)cc1,-6.48%
19,C[C@@H]1CN([C@H](C)CO)C(=O)c2cccc(NC(=O)CCCCCC(=O)Nc3ccccc3N)c2O[C@H]1CN(C)CC1CCCCC1,4.11%
20,CC(C)NC(=O)Nc1ccc2c(c1)CC(=O)N([C@H](C)CO)C[C@@H](C)[C@H](CN(C)S(=O)(=O)c1ccccc1)O2,9.86%
21,C[C@@H]1CCCCO[C@H](CN(C)C(=O)c2ccccc2)[C@@H](C)CN([C@H](C)CO)C(=O)c2cc(NC(=O)Nc3cccc4ccccc34)ccc2O1,-1.39%
22,C[C@@H]1CN([C@H](C)CO)C(=O)Cc2cc(NC(=O)Nc3cccc4ccccc34)ccc2O[C@@H]1CN(C)Cc1ccc(C(F)(F)F)cc1,-18.8%
23,C[C@@H]1CN([C@@H](C)CO)C(=O)c2cc(NS(=O)(=O)c3ccc(Cl)cc3)ccc2O[C@H]1CN(C)C(=O)Nc1ccc(C(F)(F)F)cc1,-4.38%
24,C[C@H]1CN([C@@H](C)CO)C(=O)Cc2cc(NC(=O)Nc3ccc(C(F)(F)F)cc3)ccc2O[C@@H]1CN(C)S(=O)(=O)c1ccc(Cl)cc1,-4.37%

row,SMILES,protection from cytokine-induced ATP loss
1,Cc1noc(C)c1NC(=O)Nc1ccc2c(c1)C(=O)N([C@H](C)CO)C[C@H](C)[C@H](CN(C)Cc1ccc(Oc3ccccc3)cc1)O2,-15.9%
2,Cc1ccc(S(=O)(=O)N(C)C[C@@H]2Oc3c(NS(C)(=O)=O)cccc3C(=O)N([C@@H](C)CO)C[C@H]2C)cc1,-1.18%
3,COc1ccc(CN(C)C[C@@H]2Oc3ccc(NS(=O)(=O)c4cn(C)cn4)cc3C(=O)N([C@@H](C)CO)C[C@@H]2C)cc1,7.8%
4,COc1ccc(NC(=O)Nc2ccc3c(c2)CC(=O)N([C@@H](C)CO)C[C@H](C)[C@@H](CN(C)S(=O)(=O)c2cn(C)cn2)O3)cc1,14.9%
5,Cc1ccc(S(=O)(=O)Nc2ccc3c(c2)CC(=O)N([C@H](C)CO)C[C@@H](C)[C@H](CN(C)Cc2ccc(C(F)(F)F)cc2)O3)cc1,4.83%
6,C[C@@H]1CN([C@H](C)CO)C(=O)c2cccc(NC(=O)c3cnccn3)c2O[C@@H]1CN(C)Cc1ccncc1,3.26%
7,COc1ccc(NC(=O)N(C)C[C@@H]2Oc3ccc(NC(=O)CCCN(C)C)cc3CC(=O)N([C@H](C)CO)C[C@H]2C)cc1,7.7%
8,C[C@H]1CN([C@@H](C)CO)C(=O)c2cccc(NC(=O)C3CCOCC3)c2O[C@H]1CN(C)S(C)(=O)=O,10.3%
9,C[C@H](CO)N1C[C@H](C)[C@H](CN(C)Cc2ccc(Oc3ccccc3)cc2)Oc2c(NC(=O)CCCCCC(=O)Nc3ccccc3N)cccc2C1=O,-9.83%
10,C[C@H](CO)N1C[C@H](C)[C@H](CN(C)Cc2ccncc2)Oc2ccc(NS(=O)(=O)c3cn(C)cn3)cc2C1=O,-2.95%
11,COc1ccc(NC(=O)N(C)C[C@H]2Oc3ccc(N(C)C)cc3C(=O)N([C@@H](C)CO)C[C@H]2C)cc1,3.7%
12,C[C@@H]1CN([C@H](C)CO)C(=O)Cc2cc(NC(=O)CCN3CCOCC3)ccc2O[C@@H]1CN(C)S(C)(=O)=O,3.88%
13,C[C@@H]1CN([C@H](C)CO)C(=O)Cc2cc(NC(=O)Nc3ccc(C(F)(F)F)cc3)ccc2O[C@@H]1CN(C)S(=O)(=O)c1ccccc1,-5.63%
14,Cc1noc(C)c1NC(=O)N(C)C[C@H]1OCCCC[C@@H](C)Oc2ccc(NC(=O)NC(C)C)cc2C(=O)N([C@H](C)CO)C[C@@H]1C,-5.7%
15,C[C@@H]1CN([C@H](C)CO)C(=O)c2cc(NC(=O)CCCCCC(=O)Nc3ccccc3N)ccc2O[C@H]1CN(C)C(=O)Nc1ccc(C(F)(F)F)cc1,1.3%
16,O=C(N/N=C/c1c[nH]c2ccccc12)c1ccccc1O,-18.7%
17,Cc1noc(C)c1NC(=O)N(C)C[C@@H]1Oc2c(NC(=O)C3CCCCC3)cccc2C(=O)N([C@H](C)CO)C[C@@H]1C,10.1%
18,CC(C)NC(=O)Nc1ccc2c(c1)C(=O)N([C@H](C)CO)C[C@H](C)[C@@H](CN(C)S(C)(=O)=O)OCCCC[C@@H](C)O2,1.03%
19,CC(C)NC(=O)N(C)C[C@@H]1Oc2ccc(NC(=O)CCCCCC(=O)Nc3ccccc3N)cc2C(=O)N([C@@H](C)CO)C[C@H]1C,12.1%
20,C[C@@H]1CN([C@@H](C)CO)C(=O)c2cccc(NS(=O)(=O)c3cccs3)c2O[C@H]1CN(C)Cc1ccncc1,4.56%
21,C[C@@H]1CN([C@@H](C)CO)C(=O)Cc2cc(NC(=O)Nc3ccc(F)cc3)ccc2O[C@@H]1CN(C)S(=O)(=O)c1ccccc1,13.1%
22,Cc1noc(C)c1S(=O)(=O)N(C)C[C@H]1OCCCC[C@@H](C)Oc2ccc(NC(=O)C3CCCCC3)cc2C(=O)N([C@H](C)CO)C[C@@H]1C,8.15%
23,C[C@@H]1CN([C@H](C)CO)C(=O)Cc2cc(NC(=O)c3ccncc3)ccc2O[C@@H]1CN(C)Cc1ccncc1,13.2%
24,C[C@H](CO)N1C[C@H](C)[C@@H](CN(C)Cc2ccc(C(=O)Nc3ccccc3N)cc2)Oc2c(NC(=O)C3CC3)cccc2C1=O,-6.93%

row,SMILES,protection from cytokine-induced ATP loss
1,Cc1ccc(S(=O)(=O)Nc2ccc3c(c2)C(=O)N([C@@H](C)CO)C[C@@H](C)[C@H](CN(C)CC2CC2)O3)cc1,-3.86%
2,COc1ccc(NC(=O)N(C)C[C@@H]2Oc3c(NS(=O)(=O)c4ccc(OC)cc4)cccc3C(=O)N([C@H](C)CO)C[C@@H]2C)cc1,8.49%
3,Cc1noc(C)c1S(=O)(=O)N(C)C[C@@H]1Oc2c(NS(=O)(=O)c3cn(C)cn3)cccc2C(=O)N([C@@H](C)CO)C[C@H]1C,4.74%
4,C[C@@H]1CN([C@H](C)CO)C(=O)Cc2cc(NC(=O)CCCCCC(=O)Nc3ccccc3N)ccc2O[C@H]1CN(C)S(=O)(=O)c1ccc(F)cc1,9.28%
5,C[C@H](CO)N1C[C@H](C)[C@@H](CN(C)Cc2ccc(Cl)c(Cl)c2)Oc2ccc(NS(=O)(=O)c3ccccc3)cc2C1=O,-24.5%
6,C[C@H](CO)N1C[C@H](C)[C@H](CN(C)S(C)(=O)=O)Oc2c(NC(=O)c3ccc(-c4nccs4)cc3)cccc2C1=O,-1.51%
7,C[C@@H]1CN([C@@H](C)CO)C(=O)c2cccc(NC(=O)C3CC3)c2O[C@@H]1CN(C)Cc1ccccc1,1.55%
8,CC(C)NC(=O)Nc1ccc2c(c1)C(=O)N([C@@H](C)CO)C[C@H](C)[C@@H](CN(C)S(C)(=O)=O)O2,2.67%
9,Cc1noc(C)c1S(=O)(=O)Nc1ccc2c(c1)CC(=O)N([C@H](C)CO)C[C@H](C)[C@H](CN(C)S(=O)(=O)c1cn(C)cn1)O2,15.3%
10,Cc1noc(C)c1NC(=O)N(C)C[C@H]1Oc2ccc(NC(=O)C3CCCCC3)cc2CC(=O)N([C@@H](C)CO)C[C@H]1C,4.09%
11,C[C@@H]1CN([C@@H](C)CO)C(=O)Cc2cc(NS(=O)(=O)c3ccc(F)cc3)ccc2O[C@@H]1CN(C)S(=O)(=O)c1cccs1,4.79%
12,Cc1ccc(S(=O)(=O)Nc2cccc3c2O[C@@H](CN(C)S(=O)(=O)c2cccs2)[C@@H](C)CN([C@@H](C)CO)C3=O)cc1,-0.391%
13,C[C@H](CO)N1C[C@H](C)[C@H](CN(C)CC2CC2)Oc2ccc(NC(=O)CCN3CCOCC3)cc2C1=O,-6.34%
14,C[C@H]1CN([C@@H](C)CO)C(=O)c2cccc(NC(=O)Nc3ccc(C(F)(F)F)cc3)c2O[C@@H]1CN(C)Cc1ccccc1,-19.3%
15,C[C@@H]1CN([C@@H](C)CO)C(=O)c2cc(NC(=O)C3CCCCC3)ccc2O[C@@H]1CN(C)Cc1ccc(C(=O)O)cc1,3.82%
16,COc1ccc(NC(=O)N(C)C[C@H]2Oc3c(NC(=O)C4CC4)cccc3C(=O)N([C@@H](C)CO)C[C@@H]2C)cc1,-1.85%
17,C[C@@H]1CCCCO[C@@H](CN(C)C(=O)CCCN(C)C)[C@@H](C)CN([C@H](C)CO)C(=O)c2cc(NC(=O)Nc3ccc(F)cc3)ccc2O1,9.84%
18,Cc1ccc(S(=O)(=O)Nc2ccc3c(c2)C(=O)N([C@H](C)CO)C[C@H](C)[C@@H](CN(C)C(=O)NC(C)C)OCCCC[C@@H](C)O3)cc1,12.2%
19,COc1ccc(NC(=O)N(C)C[C@H]2Oc3c(NC(=O)Nc4cccc5ccccc45)cccc3C(=O)N([C@H](C)CO)C[C@@H]2C)cc1,-0.252%
20,Cc1ccc(S(=O)(=O)N(C)C[C@@H]2Oc3ccc(NC(=O)c4ccncc4)cc3CC(=O)N([C@H](C)CO)C[C@H]2C)cc1,-0.881%
21,Cc1noc(C)c1NC(=O)Nc1ccc2c(c1)C(=O)N([C@@H](C)CO)C[C@@H](C)[C@@H](CN(C)CC1CCCCC1)O2,3.33%
22,COc1ccc(NC(=O)N(C)C[C@H]2Oc3ccc(N(C)C)cc3C(=O)N([C@H](C)CO)C[C@H]2C)cc1,1.38%
23,C[C@@H]1CN([C@@H](C)CO)C(=O)c2cccc(NC(=O)Nc3ccccc3)c2O[C@H]1CN(C)Cc1ccccc1,-11.7%
24,Cc1ccc(S(=O)(=O)Nc2ccc3c(c2)C(=O)N([C@H](C)CO)C[C@H](C)[C@H](CN(C)Cc2ccc(C(=O)Nc4ccccc4N)cc2)OCCCC[C@@H](C)O3)cc1,1.83%
